The results in this text go back to ChEMBL document CHEMBL1158958, “Studies on inhibitors of skin tumor promotion, IX. Neolignans from Magnolia officinalis” (J Nat Prod, 1991).

Data set [1] deals with Raji. Nature of the data set: Inhibition of 12-O-tetradecanoylphorbol-13-acetate-induced EBV-early antigen activation in human Raji cells at 1000 molar ratio after 48 hrs relative to TPA. The arrangement: scale not given: the % may be the effect or the level left. It is filed as cell-based. Conditions: human gammaherpesvirus 4. The method in brief:
(§1)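 Raji indicator cells kept 48 h at 37° in 1 ml medium with n-butyric acid (4 mM, co-inducer), TPA (20 ng/ml, […]) and test compound in DMSO, dosed as mol ratio to TPA. EA-positive cells were found by indirect immunofluorescence on smears with high-titer EBV-positive NPC patient sera. At least 500 cells counted per assay, repeated twice. Induction is expressed relative to the butyric acid+TPA positive control (100%).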

The test system of data set [2] is Raji. In words: Inhibition of 12-O-tetradecanoylphorbol-13-acetate-induced EBV-early antigen activation in human Raji cells at 500 molar ratio after 48 hrs relative to TPA. It is filed as cell-based. The arrangement: scale not given: the % may be the effect or the level left. Conditions: human gammaherpesvirus 4. The method in brief: as §1
Data set [3] deals with Raji. In words: Inhibition of 12-O-tetradecanoylphorbol-13-acetate-induced EBV-early antigen activation in human Raji cells at 100 molar ratio after 48 hrs relative to TPA. It is filed as cell-based. Also on record: scale not given: the % may be the effect or the level left. Conditions: human gammaherpesvirus 4. The method in brief:
as §1

Data set [4] deals with Raji. Nature of the data set: Inhibition of 12-O-tetradecanoylphorbol-13-acetate-induced EBV-early antigen activation in human Raji cells at 10 molar ratio after 48 hrs relative to TPA. It is filed as cell-based. Also on record: scale not given: the % may be the effect or the level left. Conditions: human gammaherpesvirus 4. The method in brief: as §1
Data set [5] has as its system Raji. In words: Inhibition of 12-O-tetradecanoylphorbol-13-acetate-induced EBV-early antigen activation in human Raji cells at 1 molar ratio after 48 hrs relative to TPA. It is filed as cell-based. Also on record: scale not given: the % may be the effect or the level left. Conditions: human gammaherpesvirus 4. The method in brief: as §1
The nature of data set [6]: Cytotoxicity against human Raji cells assessed as cell viability at 1000 molar ratio. Format: cell-based. Conditions: read-out: Activity. An outline of the steps:
(§2)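 Raji cell viability read in the same EBV-EA run: 48 h at 37° with n-butyric acid (4 mM) and TPA ([…]) plus test compound in DMSO, dosed as mol ratio to TPA. Viability is given alongside the relative EA activation values.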

Data set [7] can be described thus: Cytotoxicity against human Raji cells assessed as cell viability at 500 molar ratio. Format: cell-based. The conditions noted are these: read-out: Activity. An outline of the steps: as §2
Data set [8] can be described thus: Cytotoxicity against human Raji cells assessed as cell viability at 100 molar ratio. Conditions: read-out: Activity. It is filed as cell-based. An outline of the steps:
as §2

Data set [9] is described as follows: Cytotoxicity against human Raji cells assessed as cell viability at 10 molar ratio. Format: cell-based. The conditions noted are these: read-out: Activity. An outline of the steps:
as §2

The nature of data set [10]: Cytotoxicity against human Raji cells assessed as cell viability at 1 molar ratio. It is filed as cell-based. The conditions noted are these: read-out: Activity. An outline of the steps: as §2
Another data set has as its system Mus musculus. In words: Inhibition of DMBA-induced/TPA-promoted carcinogenesis in ICR mouse assessed as reduction of skin papillomas per mouse at 85 nmol administered twice weekly after 1 week of initiation measured after 20 weeks. Format: functional. The arrangement: scale not given: the % may be the effect or the level left. An outline of the steps:
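Female ICR mice, 7 weeks old, 15 per group, had shaved backs. They were initiated with DMBA (100 µg, […]) in Me2CO, then promoted from 1 week later with TPA (1 µg, […]) in Me2CO twice weekly, with test agent given with TPA. Papilloma incidence and average papillomas per mouse were scored against the TPA-alone control.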

Some results are limits rather than exact numbers.

In the case of `C=CCc1ccc(O)c(-c2ccc(O)c(CC=C)c2)c1` [HONOKIOL], the Activity in the data set on Raji [1] was 0%; in the data set on Raji [2], 18.5%; in the data set with Raji [3] it was 69.4%; in the data set on Raji [4] it was 90.1%; in the data set with Raji [5], 100%. Moreover, the viability at 1000 molar ratio in data set [6] was determined as 60%. For the same compound, the viability at 500 molar ratio in data set [7] is above 80%. Moreover, the viability at 100 molar ratio in [8] is above 80%. For the same compound, the viability at 10 molar ratio in data set [9] is above 80%. The viability at 1 molar ratio in data set [10] is above 80%.
As for `C=CCc1ccc(O)c(-c2cc(CC=C)ccc2O)c1` [MAGNOLOL], the Activity is 0% with Raji [1]; 0% in the data set on Raji [2]; 31.2% with Raji [3]; 56.9% with Raji [4]; 94.4% with Raji [5]; 40% in the data set on Mus musculus. Further, the viability at 1000 molar ratio in [6] was determined as 70%. The viability at 500 molar ratio in data set [7] is above 80%. Also, the viability at 100 molar ratio in [8] is above 80%. For the same compound, the viability at 10 molar ratio in [9] was above 80%. Besides, the viability at 1 molar ratio in data set [10] is above 80%.
Regarding `CC1=CC[C@H](C(C)C)C=C1` [ALPHA-PHELLANDRENE], the Activity in the data set with Raji [1] is 78.5%; with Raji [2], 93.7%; in the data set with Raji [3], 100%; in the data set on Raji [4] it was 100%; in the data set with Raji [5], 100%. For the same compound, the viability at 1000 molar ratio in [6] is above 80%. In data set [7], the viability at 500 molar ratio was above 80%. The viability at 100 molar ratio in data set [8] is above 80%. The viability at 10 molar ratio in data set [9] was above 80%. Also, the viability at 1 molar ratio in data set [10] is above 80%.
With `C=CCc1ccc(O)c(-c2cc(CC=C)cc(C3C=C(C)CC[C@@H]3C(C)C)c2O)c1` (stereo partly specified) [MONOTERPENYL MAGNOLOL], the Activity in the data set with Raji [1] was 11.6%; in the data set on Raji [2], 20.9%; with Raji [3], 82.6%; in the data set on Raji [4] it was 100%; with Raji [5], 100%. Besides, the viability at 1000 molar ratio in data set [6] turned out to be 60%. Moreover, the viability at 500 molar ratio in data set [7] is above 80%. For the same compound, the viability at 100 molar ratio in [8] was above 80%. In [9], the viability at 10 molar ratio is above 80%. In addition, the viability at 1 molar ratio in data set [10] was above 80%.
`C=C1CCC[C@]2(C)CC[C@@H](C(C)(C)O)C[C@@H]12` [BETA-EUDESMOL]: the Activity in the data set on Raji [1] is 40.1%; with Raji [2] it was 68.9%; with Raji [3], 83.8%; in the data set on Raji [4] it was 100%; in the data set with Raji [5], 100%. Also, the viability at 1000 molar ratio in [6] is above 80%. In data set [7], the viability at 500 molar ratio was above 80%. In addition, in [8], the viability at 100 molar ratio is above 80%. For the same compound, the viability at 10 molar ratio in data set [9] was above 80%. In data set [10], the viability at 1 molar ratio was above 80%.
